From PubChem
Rows were chosen to be rich in hits. Some 2.4% of all compounds tested hit in one or more screens of this group.
MT stabilize HCS – microtubule stabilizers in HeLa cells; % tubulin-high responders, % at 10 µM; 0.83% of 200,000 active; HeLa tubulin immunostaining HCS, 24 h; share of cells brighter than vehicle mean+2SD;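 active = plate Z-score above 3 for both tubulin-high and condensed-nucleus cell shares, with cell loss under 80%, at 10 µM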;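 also: anti alpha tubulin signal scored within the nucleus-defined area of each cell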
Tb hexokinase – blocks Trypanosoma brucei hexokinase 1 activity | recombinant TbHK1, G6PDH-coupled NADH A340 | inhibition, % at 10 µM | 0.11% of 220,000 active | AID 1430;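 active = inhibition of 50% or more in the single-dose primary screen; inactive = inhibition below 50%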
EP2 modulator – modulators of human EP2 prostaglandin E2 receptor. AID 940. induction, % at 25 µM. EP2-expressing cells, cAMP HTRF FRET, PGE2 co-stimulation. 0.83% of 260,000 active;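 active = compounds whose cAMP rise, as percent of the full-agonist control response, exceeds 60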;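 also: rat C6 glioma line stably carrying human EP2 under a CMV promoter; the protocol text gives 20 µM as final concentration; 100% = response of wells given 1 µM PGE2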
Target sequence (P43116 whole entry, looked up): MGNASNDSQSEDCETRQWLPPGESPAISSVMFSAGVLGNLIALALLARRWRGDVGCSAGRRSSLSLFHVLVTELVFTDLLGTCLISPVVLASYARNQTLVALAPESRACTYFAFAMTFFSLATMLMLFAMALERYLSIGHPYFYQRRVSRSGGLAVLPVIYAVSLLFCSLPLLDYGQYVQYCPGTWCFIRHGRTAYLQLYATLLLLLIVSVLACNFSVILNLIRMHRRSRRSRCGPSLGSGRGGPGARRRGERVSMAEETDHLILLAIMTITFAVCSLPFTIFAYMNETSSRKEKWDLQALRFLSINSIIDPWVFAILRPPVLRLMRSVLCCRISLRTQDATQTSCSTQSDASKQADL
EP2 antag – inhibitors of human EP2 prostaglandin E2 receptor; AID 1422; P43116; inhibition, % at 25 µM; 0.52% of 260,000 active; C6 glioma cells expressing human EP2, cAMP TR-FRET; cells stimulated with saturating PGE2;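 active = percent inhibition above 40 after rounding to a whole number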;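 also: rat C6 glioma host cells with rolipram phosphodiesterase inhibitor present; the protocol text gives 20 µM as final concentration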
bCat nuc transl – modulators of beta-catenin nuclear translocation | HeLa beta-catenin nuclear translocation, immunofluorescence imaging | nuclear translocation activity, % at 5 µM | 0.3% of 190,000 active;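 active = nuclear translocation activity above 50% at 5 µM, with a well cell count of 50 or more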;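 also: per-cell ratio of nuclear to cytoplasmic median beta-catenin stain intensity; plate controls were DMSO negative control for no effect and GSK-3 inhibitor IX positive control for full effect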
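Test system: human HeLa cells, endogenous beta-catenin. Times: 24 h compound exposure, 37°C. Measured by: beta-catenin immunofluorescence imaging with DAPI.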
Efa HMGR inh – E. faecalis class II HMG-CoA reductase inhibition. purified E. faecalis HMGR, NADPH absorbance 340 nm kinetic. inhibition, % at 10 µM. 0.41% of 190,000 active. AID 1066;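 active = inhibition above a set limit, the median over all tested compounds plus 3 SD, cut at about 9.5% in these data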;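 also: enzyme runs in reverse so mevalonate oxidation gives rising NADPH absorbance; 0% = complete reaction with DMSO and 100% = background rate lacking mevalonate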
Starred values were filed as active, the others as inactive; / = no result shown.

SMILES	MT stabilize HCS	Tb hexokinase	EP2 modulator	EP2 antag	bCat nuc transl	Efa HMGR inh
Cc1ccc2cc3c(N)c(C(=O)OC(C)C)sc3nc2c1	/	/	-39	17	/	/
COc1ccc(-c2nc(N)c3ncn([C@H]4O[C@H](CO)[C@@H](O)[C@@H]4O)c3n2)cc1	/	/	11	52*	/	/
N#Cc1cc2ccccc2nc1SCC(=O)Nc1c[nH]c(=O)[nH]c1=O	/	/	37	8	/	/
Cc1ccc2[nH]c(=O)c(C(c3nnnn3C(C)(C)C)N3CCC(Cc4ccccc4)CC3)cc2c1 (stereo not given)	/	/	-12	13	/	/
COc1ccc(/C=N/NC(=O)c2cccnc2)cc1COc1ccc([N+](=O)[O-])c(C)c1	/	-43	-25	27	82*	/
N#CC1=C(SCC(=O)c2ccc(Cl)cc2)NC2=C(C(=O)CCC2)C1c1ccco1 (stereo not given)	/	/	-51	12	83*	-1
c1ccc2c[n+](CCCC[n+]3ccc4ccccc4c3)ccc2c1	/	/	-5	43*	/	/
O=C(CSc1nnc(-c2ccccc2)o1)N(C1CCCCC1)C1CCCCC1	/	/	76*	16	/	/
CCOC(=O)Nc1cccc(Nc2ccccc2)c1	2	0	62*	6	0	-5
COc1ccc(OC)c(C2=NOC(C(=O)NCc3cccs3)C2)c1 (stereo not given)	23*	-8	-48	3	-1	4
COc1cccc(OCc2cc(/C=N/Nc3ccc(C(=O)O)cc3)ccc2OC)c1	/	-33	62*	9	0	/
C[C@@H]1CC[C@@]2(OC1)OC1CC3C4CC=C5C[C@@H](O)CC[C@]5(C)C4CC[C@]3(C)C1[C@@H]2C (stereo not given in full)	/	/	14	8	/	/
CCSc1nc2sc3c(c2c2nnc(SCC(=O)NCc4ccco4)n12)CCCC3	3	-10	/	49*	/	/
COC(=O)Nc1nc(C)c(C(=O)c2ccccc2)s1	8	-13	8	1	56*	-6
COc1ccc(CCN(Cc2cc3cc(C)ccc3[nH]c2=O)Cc2nnnn2C(C)(C)C)cc1OC	/	/	12	13	/	/
COc1ccc2[nH]c(CN3CCC(NC(C)=O)(c4ccccc4F)CC3)c(C)c2c1	/	/	-33	3	/	/
Cn1ccnc1Sc1nc2ccccc2nc1NS(=O)(=O)c1ccccc1	3	-12	50	52*	-1	-3
CC(Nc1nc(-c2ccccc2O)nc2ccccc12)c1ccccc1 (stereo not given)	/	-5	70*	6	0	/
Ic1ccc2c(c1)N(c1ccccc1)c1cc(Nc3ccc4nc5ccc(I)cc5[n+](-c5ccccc5)c4c3)ccc1N2	/	/	0	44*	/	/
CC(=O)NC1(c2ccc(F)cc2)CCN(Cc2ccccc2N2CCCCC2)CC1	/	/	-48	9	/	/
O=[N+]([O-])c1ccc(/C=N/n2c(CO)nc3ccccc32)s1	10	-4	1	11	2	-5
Cc1ccc(-c2cc(C(=O)N/N=C/c3c[nH]c4ccccc34)n[nH]2)o1	9	-11	0	5	0	-4
CN1CCC[C@H](C(=O)OCC(=O)[C@]2(O)CC[C@@H]3[C@H]4CCC5=CC(=O)CC[C@@]5(C)[C@@H]4[C@@H](O)C[C@]32C)C1	/	/	10	53*	/	/
O=S(=O)(c1ccc(Cl)cc1)c1snnc1-c1ccccc1	17*	5	45	13	/	1
COc1ccc(/C=C2\C(=O)NCC(=O)N2Cc2ccccc2)cc1	32*	-11	30	17	-2	-4
SMILES	MT stabilize HCS	Tb hexokinase	EP2 modulator	EP2 antag	bCat nuc transl	Efa HMGR inh
CCOC(=O)c1[nH]c(C)c(C(=O)OC(C)C(=O)Nc2ncc(Cl)cc2Cl)c1C (stereo not given)	42*	-1	-36	9	0	3
COc1cccc(/C=C2/SC(=O)N(C)C2=O)c1OCc1ccc(C(=O)O)cc1	2	-17	1	3	1	10*
COc1ccc(/C=C/C(=O)NCCn2c(C)cc3ccccc32)cc1OC	5	-13	-40	114*	-1	-7
COC(=O)c1ccccc1NC(=O)CSc1nnnn1C1CCCCC1	3	3	35	13	0	-1
Cc1cc(C)c2c(c1)-c1c(ssc1=S)C(C)(C)N2C(=O)CSc1nncn1C	18*	-7	9	6	-1	-5
Cc1c(C(=O)N2CCC3(CC2)CC(O)(c2ccc(F)cc2)CO3)oc2ccccc12 (stereo not given)	/	/	-33	/	/	/
Cc1cc(C)nc(NC(=O)CSc2nc3ccccc3o2)n1	1	1	-10	10	/	-3
Fc1ccccc1NC(=S)N(CCN1CCCCCC1)Cc1cccs1	2	3	60	7	-1	-6
COc1cc(C2C3=C(CCCC3=O)Nc3ccc4ncccc4c32)ccc1O (stereo not given)	33*	-7	9	9	0	-3
Cc1ccc(C(=O)N2CCCc3ccccc32)c(F)c1F	/	/	62*	4	/	/
COC(=O)c1ccccc1Nc1ccccc1	2	7	64*	9	-6	-11
COC(=O)c1[nH]c2ccc(F)cc2c1NS(=O)(=O)c1ccc(OC)cc1	23*	-5	0	10	40	-3
CCCC(c1nnnn1C1CCCC1)N(Cc1ccco1)Cc1cc2cc(C)cc(C)c2[nH]c1=O (stereo not given)	/	/	20	16	/	/
O=C(COc1cccc2cccnc12)N1N=CCC1c1ccccc1 (stereo not given)	/	/	-32	9	/	/
O=c1c2ccccc2c(-c2ccc(Cl)cc2)nn1-c1ccccc1	1	-1	63*	5	1	-2
CSc1cc(-c2ccc(Cl)cc2)n(Cc2ccccc2)c(=O)c1C#N	1	-19	24	16	/	-3
COc1ccc(N2CCc3c(C)nc(SC)nc32)cc1	17*	-4	35	6	-2	-4
Cn1cnnc1Sc1nc2ccccc2nc1NS(=O)(=O)c1ccccc1	3	-15	30	10	-4	1
Cc1ccc(C(C(=O)NC(C)(C)C)N(Cc2ccc3c(c2)OCO3)C(=O)c2ccc(CN3CCOCC3)o2)o1 (stereo not given)	4	-7	37	3	1	15*
Cc1ccccc1C1(O)CCN(Cc2cn[nH]c2-c2ccc(O)cc2)CC1	/	/	0	2	/	/
CC(C)NC(=O)CN1C(=O)C(C)(C)Oc2ccc(C(=O)Nc3ccc(C(C)C)cc3)cc21	/	/	-39	8	/	/
C/C=C/Cn1c(N(CC)CC)nc2c1c(=O)[nH]c(=O)n2C	/	/	12	10	/	/
COc1ccc(Nc2oc(-c3ccc(OC)cc3)nc2C#N)cc1	/	-29	-29	3	0	/
COc1ccccc1C(NC(=O)Cc1ccc(S(C)(=O)=O)cc1)c1nccn1C (stereo not given)	/	/	-1	5	/	/
